Measurements as given in ChEMBL document CHEMBL4251543, “Identification of potent tricyclic prodrug S1P1 receptor modulators” (Medchemcomm, 2017).

What was measured:
[1] = system: Rattus norvegicus; experiment: Immunosuppressive activity in Lewis rat assessed as reduction in blood lymphocytes count at 2 mg/kg, po after 4 hrs relative to control; format: functional; parameters: scale not given: the % may be the effect or the level left
Outline: (§1)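 Oral dosing in Lewis rats, with PEG300 as vehicle, given as solution or suspension adjusted for free test article if salt forms are used. Blood sampled at several time points. Lymphocytes counted on a hematology analyzer. Result is the reduction in circulating lymphocyte percentage versus the vehicle group at each time, averaged per group (n = 2).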

[2] = Prodrug conversion in Lewis rat blood assessed as parent compound levels at 2 mg/kg, po after 4 hrs; format: ADME, organism-based; conditions: in vivo, read-out: Drug metabolism
[3] = Prodrug conversion in Lewis rat blood assessed as formation phosphate metabolite at 2 mg/kg, po after 4 hrs; format: ADME, organism-based; conditions: in vivo
[4] = system: Rattus norvegicus; experiment: Immunosuppressive activity in Lewis rat assessed as reduction in blood lymphocytes count at 2 mg/kg, po after 24 hrs relative to control; format: functional; parameters: scale not given: the % may be the effect or the level left; outline: as §1
[5] = Prodrug conversion in Lewis rat blood assessed as parent compound levels at 2 mg/kg, po after 24 hrs; format: ADME, organism-based; conditions: in vivo, read-out: Drug metabolism
[6] = Prodrug conversion in Lewis rat blood assessed as formation phosphate metabolite at 2 mg/kg, po after 24 hrs; format: ADME, organism-based; conditions: in vivo
[7] = system: Rattus norvegicus; experiment: Immunosuppressive activity in Lewis rat assessed as reduction in blood lymphocytes count at 2 mg/kg, po after 48 hrs relative to control; format: functional; parameters: scale not given: the % may be the effect or the level left; outline: as §1
[8] = Prodrug conversion in Lewis rat blood assessed as parent compound levels at 2 mg/kg, po after 48 hrs; format: ADME, organism-based; conditions: in vivo, read-out: Drug metabolism
[9] = Prodrug conversion in Lewis rat blood assessed as formation phosphate metabolite at 2 mg/kg, po after 48 hrs; format: ADME, organism-based; conditions: in vivo
[10] = Half life in Lewis rat at 2 mg/kg, po after 72 hrs; format: ADME, organism-based; conditions: in vivo
[11] = species on record: Mus musculus; experiment: Pulmonary toxicity in mouse assessed as increase in BAL protein levels at 20 times ED50 relative to control; format: organism-based; conditions: in vivo
[12] = system: Rattus norvegicus; experiment: Immunosuppressive activity in po dosed Lewis rat assessed as reduction in blood lymphocytes after 24 hrs; format: functional; outline: as §1
[13] = Half life in rat; format: ADME, organism-based; conditions: in vivo

Row | concentration [2] [nM] | Drug metabolism [3] [nM] | concentration [5] [nM] | Drug metabolism [6] [nM] | concentration [8] [nM] | Drug metabolism [9] [nM] | half-life [10] [h] | half-life [13] [h] | Structure (SMILES) | Activity [1] [%] | Activity [4] [%] | Activity [7] [%] | fold change (FC) [11] | ED50 [12] [mg/kg]
1 | 200 | 120 | 140 | 58 | 27 | 18 | 20 |  | CCCCOCCOc1nc2c(s1)-c1ccc([C@H]3CC[C@](N)(CO)C3)cc1CC2 | 79 | 87 | 82 | 5 | 0.25
2 |  |  |  |  |  |  |  | 162 | CCCCCC[C@@H]1CCc2cc([C@H]3CC[C@](N)(CO)C3)ccc2C1 [BMS-986104] |  |  |  |  | 
